For one assay, the target named is Neuromedin-U receptor 2 (Homo sapiens, UniProt Q9GZQ4). As to the kind of experiment: Agonist activity at human NMU2R transfected in HEK293 cells after 7 hrs by luciferase reporter gene assay. The settings on record: hek293. The class given is cell-based. The method in brief: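 HEK-293 cells were stably co-transfected with a reporter gene construct and human NMU2R cDNA in pcDNA3.1(+), maintained under G418 selection at 37 °C in 5% CO2, then seeded and incubated overnight. Compounds were added at various concentrations for 7 h at 37 °C, followed by Bright-Glo luciferase read-out. Forskolin and NMU served as positive controls. EC50 was fitted by four-parameter logistic regression; means ± SEM of three independent experiments.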

Assay [1] addresses Adrenocorticotropic hormone receptor (Homo sapiens) (UniProt Q01718). As to the kind of experiment: Agonist activity at human MC2 receptor at 100 uM to 5 mM.
The target of assay [2] is Melanocortin receptor 3 (Homo sapiens) (UniProt P41968). The assay can be described thus: Agonist activity at human MC3 receptor at 100 uM to 5 mM.
Assay [3] deals with Melanocyte-stimulating hormone receptor (Mus musculus) (UniProt Q01727). As to the kind of experiment: Agonist activity at mouse MC1 receptor at 100 uM to 5 mM.
Assay [4] addresses Adrenocorticotropic hormone receptor (Mus musculus) (UniProt Q64326). As to the kind of experiment: Agonist activity at mouse MC2 receptor at 100 uM to 5 mM.
The target of assay [5] is Melanocortin receptor 3 (Mus musculus) (UniProt P33033). The assay can be described thus: Agonist activity at mouse MC3 receptor at 100 uM to 5 mM.
Assay [6] addresses Melanocortin receptor 5 (Mus musculus) (UniProt P41149). The assay can be described thus: Agonist activity at mouse MC5 receptor at 100 uM to 5 mM.
Assay [7] has as its target Melanin-concentrating hormone receptor 1 (Homo sapiens) (UniProt Q99705). As to the kind of experiment: Agonist activity at human MCH1 receptor at 100 uM to 5 mM.
The target of assay [8] is D(1A) dopamine receptor (Homo sapiens) (UniProt P21728). The assay can be described thus: Agonist activity at human D1 receptor at 100 uM to 5 mM.
In assay [9] the target is T1, Adenosine receptor A1 (Homo sapiens) (UniProt P30542).
T1 sequence (whole entry): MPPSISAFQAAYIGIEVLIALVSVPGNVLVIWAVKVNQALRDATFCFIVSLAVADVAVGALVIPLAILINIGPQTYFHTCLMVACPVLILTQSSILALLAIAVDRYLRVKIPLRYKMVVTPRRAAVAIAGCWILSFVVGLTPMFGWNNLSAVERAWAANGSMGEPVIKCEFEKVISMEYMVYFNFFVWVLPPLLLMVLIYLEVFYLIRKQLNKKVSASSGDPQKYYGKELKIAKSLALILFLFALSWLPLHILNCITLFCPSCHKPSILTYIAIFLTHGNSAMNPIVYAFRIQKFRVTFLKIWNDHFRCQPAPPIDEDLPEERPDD
As to the kind of experiment: Agonist activity at human A1 receptor at 100 uM to 5 mM.

In assay [10] the target is T2, Parathyroid hormone/parathyroid hormone-related peptide receptor (Homo sapiens) (UniProt Q03431).
T2 sequence (whole entry): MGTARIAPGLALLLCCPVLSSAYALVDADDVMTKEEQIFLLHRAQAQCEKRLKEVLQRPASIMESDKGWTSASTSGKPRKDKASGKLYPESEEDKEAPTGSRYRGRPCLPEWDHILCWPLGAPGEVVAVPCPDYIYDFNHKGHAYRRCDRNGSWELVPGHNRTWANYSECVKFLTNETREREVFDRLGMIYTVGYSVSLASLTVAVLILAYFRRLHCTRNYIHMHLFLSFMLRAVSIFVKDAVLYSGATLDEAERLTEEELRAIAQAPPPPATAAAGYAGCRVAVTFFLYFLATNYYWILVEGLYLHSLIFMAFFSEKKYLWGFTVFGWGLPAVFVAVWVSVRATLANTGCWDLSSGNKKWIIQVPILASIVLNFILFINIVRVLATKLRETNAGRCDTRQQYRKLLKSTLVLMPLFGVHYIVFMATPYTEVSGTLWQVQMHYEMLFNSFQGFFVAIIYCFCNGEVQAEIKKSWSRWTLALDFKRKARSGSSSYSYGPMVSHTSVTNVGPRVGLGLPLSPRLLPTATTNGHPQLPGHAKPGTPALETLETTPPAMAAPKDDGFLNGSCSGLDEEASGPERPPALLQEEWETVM
As to the kind of experiment: Agonist activity at human PTH receptor at 100 uM to 5 mM.

Assay [11] concerns the target T3, C5a anaphylatoxin chemotactic receptor 1 (Homo sapiens) (UniProt P21730).
T3 sequence (whole entry): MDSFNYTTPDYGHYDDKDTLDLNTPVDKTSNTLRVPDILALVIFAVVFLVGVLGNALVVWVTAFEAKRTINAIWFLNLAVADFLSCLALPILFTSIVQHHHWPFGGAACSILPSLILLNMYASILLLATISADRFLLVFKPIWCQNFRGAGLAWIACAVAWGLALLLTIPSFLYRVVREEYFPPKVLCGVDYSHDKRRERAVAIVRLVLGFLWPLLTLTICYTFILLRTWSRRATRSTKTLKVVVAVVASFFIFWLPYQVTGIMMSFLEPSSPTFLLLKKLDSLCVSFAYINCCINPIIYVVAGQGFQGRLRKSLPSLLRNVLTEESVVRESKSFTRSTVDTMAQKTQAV
The assay can be described thus: Agonist activity at human C5a receptor at 100 uM to 5 mM.

Assay [12] addresses T4, Neuropeptide Y receptor type 5 (Homo sapiens) (UniProt Q15761).
T4 sequence (whole entry): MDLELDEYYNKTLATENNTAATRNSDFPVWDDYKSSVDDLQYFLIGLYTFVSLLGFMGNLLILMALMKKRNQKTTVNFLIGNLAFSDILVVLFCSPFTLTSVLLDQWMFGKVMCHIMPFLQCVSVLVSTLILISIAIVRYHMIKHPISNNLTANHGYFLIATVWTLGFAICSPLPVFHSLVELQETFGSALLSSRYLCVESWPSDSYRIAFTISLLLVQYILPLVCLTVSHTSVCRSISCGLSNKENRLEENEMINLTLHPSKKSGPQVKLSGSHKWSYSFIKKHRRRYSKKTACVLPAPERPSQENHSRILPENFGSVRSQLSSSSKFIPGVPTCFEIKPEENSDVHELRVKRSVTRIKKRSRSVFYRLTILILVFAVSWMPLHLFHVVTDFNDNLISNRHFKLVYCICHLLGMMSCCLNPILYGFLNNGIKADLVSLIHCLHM
The assay can be described thus: Agonist activity at human NPY5 receptor at 100 uM to 5 mM.

SMILES strings stand for the structures. Activity calls are given as the source filed them. No cut-off for these calls is given here.

Chain of Melanocortin receptor 3 (Mus musculus) (P33033 whole entry): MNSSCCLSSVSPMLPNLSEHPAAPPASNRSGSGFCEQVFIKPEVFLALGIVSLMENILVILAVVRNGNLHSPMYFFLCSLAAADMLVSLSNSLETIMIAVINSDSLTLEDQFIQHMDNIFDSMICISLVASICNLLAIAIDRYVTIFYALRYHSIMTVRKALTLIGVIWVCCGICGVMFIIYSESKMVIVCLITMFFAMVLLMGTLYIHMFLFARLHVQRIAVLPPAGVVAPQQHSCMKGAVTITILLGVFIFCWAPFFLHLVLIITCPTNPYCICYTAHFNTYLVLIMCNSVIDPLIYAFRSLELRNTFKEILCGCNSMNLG
Chain of D(1A) dopamine receptor (Homo sapiens) (P21728 whole entry): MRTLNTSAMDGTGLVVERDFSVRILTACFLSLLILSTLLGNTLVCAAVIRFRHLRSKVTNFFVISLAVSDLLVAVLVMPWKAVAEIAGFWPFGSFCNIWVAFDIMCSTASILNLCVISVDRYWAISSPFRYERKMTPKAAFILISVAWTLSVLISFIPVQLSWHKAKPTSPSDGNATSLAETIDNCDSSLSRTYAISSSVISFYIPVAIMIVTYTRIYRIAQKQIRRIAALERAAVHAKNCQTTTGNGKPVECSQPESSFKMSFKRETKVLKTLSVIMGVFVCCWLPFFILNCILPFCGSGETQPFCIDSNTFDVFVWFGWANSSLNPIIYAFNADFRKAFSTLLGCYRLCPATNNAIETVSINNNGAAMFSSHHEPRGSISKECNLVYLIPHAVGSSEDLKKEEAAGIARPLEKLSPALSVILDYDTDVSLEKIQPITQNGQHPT
Chain of Melanin-concentrating hormone receptor 1 (Homo sapiens) (Q99705 whole entry): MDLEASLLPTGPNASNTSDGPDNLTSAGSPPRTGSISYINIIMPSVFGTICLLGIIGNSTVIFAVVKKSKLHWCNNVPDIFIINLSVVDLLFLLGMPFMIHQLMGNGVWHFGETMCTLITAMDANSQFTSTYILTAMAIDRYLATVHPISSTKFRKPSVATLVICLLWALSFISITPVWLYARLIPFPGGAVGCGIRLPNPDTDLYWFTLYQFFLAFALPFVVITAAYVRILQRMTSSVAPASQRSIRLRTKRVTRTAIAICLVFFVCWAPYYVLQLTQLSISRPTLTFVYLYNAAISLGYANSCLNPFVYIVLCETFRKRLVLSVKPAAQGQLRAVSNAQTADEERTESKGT
Chain of Adrenocorticotropic hormone receptor (Homo sapiens) (Q01718 whole entry): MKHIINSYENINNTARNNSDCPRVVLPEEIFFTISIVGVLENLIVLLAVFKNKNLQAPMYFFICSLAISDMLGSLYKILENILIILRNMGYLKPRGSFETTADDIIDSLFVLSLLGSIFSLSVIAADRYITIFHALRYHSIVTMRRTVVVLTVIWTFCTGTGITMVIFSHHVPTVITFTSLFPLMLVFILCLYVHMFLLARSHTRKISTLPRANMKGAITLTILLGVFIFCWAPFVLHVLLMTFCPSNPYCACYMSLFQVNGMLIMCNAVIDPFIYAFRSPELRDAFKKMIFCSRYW
Chain of Adrenocorticotropic hormone receptor (Mus musculus) (Q64326 whole entry): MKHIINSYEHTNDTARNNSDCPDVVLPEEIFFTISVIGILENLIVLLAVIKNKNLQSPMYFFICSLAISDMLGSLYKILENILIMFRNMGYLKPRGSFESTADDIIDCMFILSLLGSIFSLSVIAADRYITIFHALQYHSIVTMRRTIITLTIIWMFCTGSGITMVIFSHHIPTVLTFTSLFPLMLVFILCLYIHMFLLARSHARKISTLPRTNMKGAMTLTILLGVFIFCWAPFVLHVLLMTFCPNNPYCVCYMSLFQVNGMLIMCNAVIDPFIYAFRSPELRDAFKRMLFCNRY
Chain of Melanocortin receptor 5 (Mus musculus) (P41149 whole entry): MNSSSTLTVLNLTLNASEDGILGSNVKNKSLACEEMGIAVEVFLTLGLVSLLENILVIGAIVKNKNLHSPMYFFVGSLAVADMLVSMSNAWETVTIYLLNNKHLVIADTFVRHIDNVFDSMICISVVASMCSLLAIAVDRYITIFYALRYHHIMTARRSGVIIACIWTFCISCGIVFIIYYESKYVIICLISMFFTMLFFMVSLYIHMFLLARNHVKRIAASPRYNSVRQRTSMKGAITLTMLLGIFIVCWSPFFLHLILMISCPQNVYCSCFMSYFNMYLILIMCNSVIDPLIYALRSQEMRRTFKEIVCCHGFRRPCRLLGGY
Chain of Melanocyte-stimulating hormone receptor (Mus musculus) (Q01727 whole entry, looked up): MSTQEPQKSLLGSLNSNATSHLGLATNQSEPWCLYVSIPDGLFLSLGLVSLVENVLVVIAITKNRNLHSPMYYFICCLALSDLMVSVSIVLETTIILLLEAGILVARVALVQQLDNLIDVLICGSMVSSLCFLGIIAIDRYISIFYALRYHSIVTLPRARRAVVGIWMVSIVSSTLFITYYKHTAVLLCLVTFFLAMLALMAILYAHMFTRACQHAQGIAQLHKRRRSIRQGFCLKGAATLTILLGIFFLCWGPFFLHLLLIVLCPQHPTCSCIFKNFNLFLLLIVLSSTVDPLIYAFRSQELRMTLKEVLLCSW
Chain of Melanocortin receptor 3 (Homo sapiens) (P41968 whole entry): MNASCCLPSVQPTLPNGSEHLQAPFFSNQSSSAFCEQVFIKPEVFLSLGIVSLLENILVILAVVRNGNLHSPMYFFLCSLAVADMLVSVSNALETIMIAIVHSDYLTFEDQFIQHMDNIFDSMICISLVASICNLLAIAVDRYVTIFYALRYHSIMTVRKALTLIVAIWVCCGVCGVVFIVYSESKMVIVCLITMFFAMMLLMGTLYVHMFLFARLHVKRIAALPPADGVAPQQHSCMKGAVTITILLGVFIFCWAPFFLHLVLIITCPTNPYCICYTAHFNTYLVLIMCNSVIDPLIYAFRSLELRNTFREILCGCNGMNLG
Chain of Neuromedin-U receptor 2 (Q9GZQ4 whole entry): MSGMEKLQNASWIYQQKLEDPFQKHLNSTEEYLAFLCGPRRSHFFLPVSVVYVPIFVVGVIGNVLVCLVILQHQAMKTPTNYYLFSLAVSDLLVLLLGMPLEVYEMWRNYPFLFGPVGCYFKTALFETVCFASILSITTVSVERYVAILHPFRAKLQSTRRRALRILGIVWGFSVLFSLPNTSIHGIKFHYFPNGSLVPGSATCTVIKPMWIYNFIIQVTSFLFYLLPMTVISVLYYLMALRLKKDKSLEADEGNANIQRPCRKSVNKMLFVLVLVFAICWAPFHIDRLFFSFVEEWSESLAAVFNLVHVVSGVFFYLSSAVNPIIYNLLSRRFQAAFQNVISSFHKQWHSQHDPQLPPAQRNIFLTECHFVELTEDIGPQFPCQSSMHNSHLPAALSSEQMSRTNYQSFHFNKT

Take `O=c1c(O)c(-c2ccc(Cl)cc2Cl)oc2ccccc12`: the EC50 result on Neuromedin-U receptor 2 is reported as “Not Active”. Besides, the outcome in assay [1], in [2], in assay [3], in [4], in assay [5] and in assay [6] was inactive. In addition, the result in [7], in assay [8], in [9], in [10], in [11] and in [12] was inactive.
For `O=c1c(O)c(-c2c(F)ccc(F)c2Cl)oc2ccccc12`, the EC50 entry on Neuromedin-U receptor 2 is listed as “Not Active”. Further, the result in assay [1], in assay [2], in [3], in [4], in assay [5] and in assay [6] was inactive. Also, the result in assay [7], in [8], in assay [9], in assay [10], in assay [11] and in assay [12] was inactive.
`COc1ccc(C2C=Cc3ccccc3O2)cc1` (racemic): the EC50 entry on Neuromedin-U receptor 2 is reported as “Not Active”. Besides, the result in assay [1], in [2], in [3], in [4], in [5] and in assay [6] was inactive. Moreover, the result in assay [7], in [8], in [9], in assay [10], in assay [11] and in [12] was inactive.

These data come from ChEMBL document CHEMBL3351764, “Design, synthesis and biological activity of flavonoid derivatives as selective agonists for neuromedin U 2 receptor” (Bioorg Med Chem, 2014).
